# Measurements from ChEMBL document CHEMBL5537199, “Discovery and SAR Study of Boronic Acid-Based Selective PDE3B Inhibitors from a Novel DNA-Encoded Library” (J Med Chem, 2024).
# The source made the active and inactive calls. The rule behind the calls is not given here.
# Legend:
# [1] = target: T1, cGMP-inhibited 3',5'-cyclic phosphodiesterase 3B (Homo sapiens, UniProt Q13370); experiment: Inhibition of full-length PDE3B (M1 to E1112 residues) (unknown origin) using FAM-cAMP as substrate incubated for 120 mins by TR-FRET IMAP assay
# Summary of the method: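 Buffer 50 mM Tris-HCl pH 7.5, 8.3 mM MgCl2, 1.7 mM EGTA, 0.05% BSA. Compounds run as a concentration curve with a top final concentration of 100 μM. DMSO and 10 μM trequinsin served as controls. Terbium TR-FRET ratio read at 520:490 nm.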
# Target sequence in this assay (Q13370 whole entry, the tested form may be a part): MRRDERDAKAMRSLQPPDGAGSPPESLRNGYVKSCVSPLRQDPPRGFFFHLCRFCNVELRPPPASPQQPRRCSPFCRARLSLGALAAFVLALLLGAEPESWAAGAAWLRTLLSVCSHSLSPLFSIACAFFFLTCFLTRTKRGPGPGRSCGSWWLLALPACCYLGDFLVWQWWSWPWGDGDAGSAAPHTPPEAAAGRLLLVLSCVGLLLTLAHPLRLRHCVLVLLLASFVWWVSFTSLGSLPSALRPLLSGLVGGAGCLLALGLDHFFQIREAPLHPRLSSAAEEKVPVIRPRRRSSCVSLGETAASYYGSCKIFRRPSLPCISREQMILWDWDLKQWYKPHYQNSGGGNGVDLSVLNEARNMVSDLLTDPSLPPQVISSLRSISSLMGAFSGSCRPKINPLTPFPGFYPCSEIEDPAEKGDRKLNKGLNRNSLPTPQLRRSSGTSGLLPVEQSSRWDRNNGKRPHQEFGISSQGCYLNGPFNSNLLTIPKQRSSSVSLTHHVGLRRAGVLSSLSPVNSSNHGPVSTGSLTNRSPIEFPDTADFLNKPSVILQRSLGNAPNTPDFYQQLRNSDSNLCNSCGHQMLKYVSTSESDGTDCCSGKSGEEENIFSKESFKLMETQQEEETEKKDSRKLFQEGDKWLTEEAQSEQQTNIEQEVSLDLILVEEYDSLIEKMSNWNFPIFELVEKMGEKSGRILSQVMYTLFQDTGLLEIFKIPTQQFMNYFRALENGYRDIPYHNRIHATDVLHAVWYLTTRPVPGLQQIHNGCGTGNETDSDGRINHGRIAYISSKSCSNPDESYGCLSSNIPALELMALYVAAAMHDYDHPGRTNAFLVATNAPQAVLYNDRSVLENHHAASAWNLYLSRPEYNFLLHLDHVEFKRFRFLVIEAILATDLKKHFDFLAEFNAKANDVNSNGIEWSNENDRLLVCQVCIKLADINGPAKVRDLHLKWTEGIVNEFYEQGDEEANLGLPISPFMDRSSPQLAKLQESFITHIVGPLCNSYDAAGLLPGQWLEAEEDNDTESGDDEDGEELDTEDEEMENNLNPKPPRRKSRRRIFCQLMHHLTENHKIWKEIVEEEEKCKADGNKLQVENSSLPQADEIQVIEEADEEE
# [2] = target: cGMP-inhibited 3',5'-cyclic phosphodiesterase 3A (Homo sapiens, UniProt Q14432); experiment: Inhibition of PDE3A (M1 to Q1141 residues) (unknown origin) using FAM-cAMP as substrate incubated for 45 mins by TR-FRET IMAP assay
# Summary of the method: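 Full-length PDE3A at 1.6 nM with 50 nM FAM-cAMP, 45 min reaction. Buffer 50 mM Tris-HCl pH 7.5, 8.3 mM MgCl2, 1.7 mM EGTA, 0.05% BSA. Compounds run as a concentration curve with a top final concentration of 100 μM. DMSO and 10 μM trequinsin served as controls. TR-FRET read at Ex 337 nm, Em 520/490 nm.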
# [3] = Selectivity ratio of inhibition for PDE3A (M1 to Q1141 residues) (unknown origin) by IMAP assay to inhibition for PDE3B (M1 to E1112 residues) (unknown origin) by IMAP assay
# [4] = Selectivity ratio of inhibition for PDE3A (M1 to Q1141 residues) (unknown origin) by RF-MS assay to inhibition for PDE3B (M1 to E1112 residues) (unknown origin) by RF-MS assay
# [5] = target: T1, cGMP-inhibited 3',5'-cyclic phosphodiesterase 3B; experiment: Inhibition of PDE3B (unknown origin) expression in adipocytes assessed as reduction in lipid hydrolysis at 10 uM; assay type: cell-based
# Target sequence in this assay (Q13370 whole entry, looked up, the tested form may be a part): as the sequence (Q13370 whole entry, the tested form may be a part) above
# cGMP-inhibited 3',5'-cyclic phosphodiesterase 3A, sequence (Q14432 whole entry, the tested form may be a part): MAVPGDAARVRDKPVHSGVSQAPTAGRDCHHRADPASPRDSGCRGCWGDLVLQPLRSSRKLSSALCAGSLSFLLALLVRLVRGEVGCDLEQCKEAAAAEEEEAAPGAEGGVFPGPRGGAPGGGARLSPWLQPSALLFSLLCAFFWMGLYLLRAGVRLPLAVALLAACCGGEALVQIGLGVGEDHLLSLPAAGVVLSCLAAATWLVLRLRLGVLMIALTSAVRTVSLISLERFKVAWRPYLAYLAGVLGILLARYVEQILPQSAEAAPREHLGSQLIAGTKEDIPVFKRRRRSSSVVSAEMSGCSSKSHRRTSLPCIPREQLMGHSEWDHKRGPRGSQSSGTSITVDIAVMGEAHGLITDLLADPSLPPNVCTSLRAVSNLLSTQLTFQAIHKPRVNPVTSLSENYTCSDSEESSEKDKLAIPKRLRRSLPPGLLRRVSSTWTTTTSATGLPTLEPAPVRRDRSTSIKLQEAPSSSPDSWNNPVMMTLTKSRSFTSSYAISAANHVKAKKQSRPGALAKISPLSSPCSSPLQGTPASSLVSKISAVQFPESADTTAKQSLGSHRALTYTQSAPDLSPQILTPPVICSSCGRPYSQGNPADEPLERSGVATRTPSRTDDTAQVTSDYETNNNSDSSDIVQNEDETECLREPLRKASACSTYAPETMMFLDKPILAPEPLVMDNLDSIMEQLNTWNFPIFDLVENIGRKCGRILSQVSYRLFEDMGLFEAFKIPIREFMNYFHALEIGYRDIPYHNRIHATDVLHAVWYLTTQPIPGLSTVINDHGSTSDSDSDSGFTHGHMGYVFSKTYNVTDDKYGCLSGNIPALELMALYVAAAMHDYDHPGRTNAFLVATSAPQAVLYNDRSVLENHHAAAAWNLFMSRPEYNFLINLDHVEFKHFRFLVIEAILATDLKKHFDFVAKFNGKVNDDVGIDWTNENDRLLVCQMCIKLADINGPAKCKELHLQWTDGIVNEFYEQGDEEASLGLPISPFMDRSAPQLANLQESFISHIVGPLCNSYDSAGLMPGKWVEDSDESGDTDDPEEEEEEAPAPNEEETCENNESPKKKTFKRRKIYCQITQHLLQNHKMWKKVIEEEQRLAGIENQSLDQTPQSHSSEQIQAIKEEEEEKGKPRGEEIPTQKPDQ
IC50 [1] [nM],IC50 [2] [nM],Selectivity ratio [3],Selectivity ratio [4],inhibition [5],Compound
79.4,1000,12,26,,CNC(=O)[C@@H](NC(=O)c1cc(NC(=O)c2cc(OC)c3ccc(OC)cc3n2)cc(B(O)O)c1)C1CCCCC1
50.1,20,0.5,0.5,,CNC(=O)[C@@H](NC(=O)c1cc(NC(=O)c2ccc3ccccc3n2)cc(B(O)O)c1)C1CCCCC1
6.31,5.01,0.7,1,,CNC(=O)[C@@H](NC(=O)c1cc(NC(=O)c2cc(F)cc3nccnc23)cc(B(O)O)c1)C1CCCCC1
2000,> 100000,> 52,> 177,,COC(=O)c1cc(NC(=O)c2cc(OC)c3ccc(OC)cc3n2)cc(B(O)O)c1
31600,39800,1.3,1.8,,CNC(=O)[C@@H](NC(=O)c1cc(NC(=O)c2ccc3cc(OC)ccc3c2)cc(B(O)O)c1)C1CCCCC1
316,> 100000,> 300,46,Active,COCC(C)NC(=O)c1cc(NC(=O)c2cc(OC)c3ccc(OC)cc3n2)cc(B(O)O)c1 (stereo unspecified)
2000,> 100000,> 44,> 107,,CNC(=O)c1cc(NC(=O)c2cc(OC)c3ccc(OC)cc3n2)cc(B(O)O)c1
501,> 100000,> 190,50,,COC[C@H](NC(=O)c1cc(NC(=O)c2cc(OC)c3ccc(OC)cc3n2)cc(B(O)O)c1)C(C)C
,,,,Active,CC1CC(=O)NN=C1c1ccc(NC2=C(Cc3cccc(-c4ccccc4)c3)C(=O)CCC2)cc1 (stereo unspecified)
200,398,2,2.7,,CNC(=O)[C@@H](NC(=O)c1cc(NC(=O)c2nccc3ccccc23)cc(B(O)O)c1)C1CCCCC1
7.94,5.01,0.7,1.1,Active,CNC(=O)[C@@H](NC(=O)c1cc(NC(=O)c2cc(C)c3ccccc3n2)cc(B(O)O)c1)C1CCCCC1
10000,12600,1.4,4.2,,COc1ccc2c(OC)cc(C(=O)Nc3cccc(B(O)O)c3)nc2c1
2510,7940,3,5,,COc1ccc2c(OC)cc(C(=O)Nc3cc(B(O)O)cc(C(=O)O)c3)nc2c1
